# Measured values published in ChEMBL document CHEMBL2057168, “(1aR,5aR)1a,3,5,5a-Tetrahydro-1H-2,3-diaza-cyclopropa[a]pentalene-4-carboxylic acid (MK-1903): a potent GPR109a agonist that lowers free fatty acids in humans” (J Med Chem, 2012).
# The source made the active and inactive calls. The calls are words filed in the database; no cut-off is given here.
# Key:
# [1] = target: Hydroxycarboxylic acid receptor 3 (Homo sapiens) (UniProt P49019); experiment: Agonist activity at human GPR109b assessed as decrease in forskolin-stimulated cAMP production by HTRF assay; assay type: functional
# Hydroxycarboxylic acid receptor 3 (Homo sapiens), sequence (P49019 whole entry): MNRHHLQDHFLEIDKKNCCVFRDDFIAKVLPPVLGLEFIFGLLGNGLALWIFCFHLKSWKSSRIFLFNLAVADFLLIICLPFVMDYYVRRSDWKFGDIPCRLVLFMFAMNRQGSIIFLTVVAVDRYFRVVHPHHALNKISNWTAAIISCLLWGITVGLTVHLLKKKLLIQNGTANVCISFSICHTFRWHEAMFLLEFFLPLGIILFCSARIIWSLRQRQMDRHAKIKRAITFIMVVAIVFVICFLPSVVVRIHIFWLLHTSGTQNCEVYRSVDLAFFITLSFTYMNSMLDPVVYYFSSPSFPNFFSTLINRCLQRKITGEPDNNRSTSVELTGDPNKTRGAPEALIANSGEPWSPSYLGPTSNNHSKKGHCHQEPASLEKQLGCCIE
# Mus musculus = experiment: Toxicity in C57/Bl6 mouse assessed as increase in cutaneous blood flow in ear at 100 mg/kg, ip after 5 mins relative to vehicle treated control by laser doppler flowmetry; assay type: organism-based; design: dose 100 mg/kg, route intraperitoneal; conditions: in vivo
# Outline: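 Male C57/Bl6 mice (8–10 weeks, ~25 g) anesthetized with Nembutal ip (80 mg/10 mL/kg). Ear perfusion recorded by laser Doppler imaging: 3 min baseline, then vehicle (PBS, 40% HPBCD or 0.5% methylcellulose) or compound given ip at 5 mL/kg through a preinserted syringe, with readings for ~15 min. Expressed as % change of perfusion over baseline.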
# Rattus norvegicus = experiment: Dose normalized AUC in Sprague-Dawley rat at 10 mg/kg, po; assay type: ADME, organism-based; design: dose 10 mg/kg, route oral; conditions: in vivo
# Outline: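 Male Sprague-Dawley rats were dosed at 10 mg/kg po or 2 mg/kg iv in 80% PEG400/20% phosphate-buffered saline, fasted overnight before the oral dose. Jugular blood was sampled serially from 0.25 to 21 h over 24 h, and heparinized plasma was prepared. Drug was assayed by HPLC/MS/MS (quantitation range 1–2000 ng/mL).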
# [2] = Plasma clearance in dog; assay type: ADME, organism-based, Canis lupus familiaris
# Canis familiaris = experiment: Dose normalized Cmax in po dosed dog; assay type: ADME, organism-based, Canis lupus familiaris; conditions: in vivo
# [3] = Volume of distribution in rhesus monkey; assay type: ADME, organism-based, Macaca mulatta; conditions: in vivo
# Homo sapiens [4] = experiment: Toxicity in po dosed human assessed as occurrence of flushing administered as single dose; assay type: organism-based; conditions: in vivo
# Outline: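 Healthy human volunteers received single oral doses. Flushing was recorded as a subject-reported adverse event and scored with a flushing symptoms questionnaire. It was compared qualitatively against a 1 g Niaspan dose.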
# Homo sapiens [5] = experiment: Activation of GPR109a receptor in po dosed human assessed as PGD2 metabolite level in urine; assay type: functional, organism-based
# [6] = AUC (0 to 12 hrs) in human at 150 mg, po BID administered on day 1 followed by 2-day wash out period after which dosing continued up to day 11 measured on day 1; assay type: ADME, organism-based; design: dose 150 mg, time < 12 hr, route oral; conditions: plasma
# Outline: (§1)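 Double-blind, placebo-controlled, randomized dose-escalation study in healthy male volunteers, six cohorts of eight (six active, two placebo). Oral dose on day 1, two-day washout, then dosing days 4–11; the 200 mg qd cohort was titrated over days 1–4. Venous blood taken predose and at 0.5–12 h on days 1, 4 and 11; plasma drug measured. τ 12 h (bid), 24 h (qd), 8 h (tid), 6 h (qid).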
# [7] = AUC (0 to 6 hrs) in human at 175 mg, po QID administered on day 1 followed by 2-days wash out period after which dosing continued up to day 11 measured on day 1; assay type: ADME, organism-based; design: time < 6 hr, dose 175 mg, route oral; conditions: plasma; outline: as §1
# [8] = Tmax in human at titreated po dose administered from day 1 to 4 followed by 200 mg, po QD administered up to day 11 measured on day 11; assay type: ADME, organism-based; conditions: in vivo
# Outline: (§2)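 Double-blind, placebo-controlled, randomized multiple oral dose study in healthy male volunteers (cohorts of eight; six active, two placebo). Dose given on day 1, then a two-day washout, then dosing days 4–11; for the QD arm, subjects were titrated over days 1–4. Venous plasma sampled predose and 0.5, 1, 1.5, 2, 4, 6, 8, 10, 12 h postdose on days 1, 4 and 11. Tmax reported as median (min–max).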
# [9] = Tmax in human at 175 mg, po QID administered on day 1 followed by 2-days wash out period after which dosing continued up to day 11 measured on day 1; assay type: ADME, organism-based; conditions: in vivo; outline: as §2
# [10] = Tmax in human at 175 mg, po QID administered on day 1 followed by 2-days wash out period after which dosing continued up to day 11 measured on day 11; assay type: ADME, organism-based; conditions: in vivo; outline: as §2
# [11] = Apparent half life in human at 100 mg, po BID administered on day 1 followed by 2-day wash out period after which dosing continued up to day 11 measured on day 11; assay type: ADME, organism-based; conditions: in vivo, read-out: t1/2(app) (converted); outline: as §1
# [12] = Apparent half life in human at 150 mg, po TID administered on day 1 followed by 2-day wash out period after which dosing continued up to day 11 measured on day 11; assay type: ADME, organism-based; conditions: in vivo, read-out: t1/2(app) (converted); outline: as §1
# Homo sapiens [13] = experiment: Antidyslipidemic activity in human assessed as decrease in free fatty acid level 50 to 150 mg, po BID administered on day 1 followed by 2-days wash out period after which dosing continued up to day 11 measured on day 4 and 11; assay type: functional, organism-based
# Outline: (§3)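 Healthy male volunteers in a randomized, double-blind, placebo-controlled multiple-dose study, six active and two placebo subjects per cohort. Oral dosing on day 1, two-day washout, then days 4–11, with titration over days 1–4 for the qd arm.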
# Homo sapiens [14] = experiment: Antidyslipidemic activity in human assessed as decrease in free fatty acid level 150 mg, po TID administered on day 1 followed by 2-days wash out period after which dosing continued up to day 11 measured on day 4 and 11; assay type: functional, organism-based; outline: as §3
# Homo sapiens [15] = experiment: Antidyslipidemic activity in dyslipidemia patient assessed as change in HDL-c level at 150 mg administered TID during four week study relative to control; assay type: functional
# [16] = Cmax in human at 50 mg, po BID administered on day 1 followed by 2-day wash out period after which dosing continued up to day 11 measured on day 1; assay type: ADME, organism-based; design: dose 50 mg, route oral; conditions: in vivo
# Outline: (§4)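 Healthy male volunteers took part in a double-blind, randomized, placebo-controlled dose-escalation study, with cohorts of 8 (6 on drug, 2 on placebo). Each subject got an oral dose on day 1, then a 2-day washout, then dosing on days 4–11. The 200 mg qd group was titrated over days 1–4. Venous plasma was sampled predose and 0.5–12 h postdose on days 1, 4 and 11, and predose on days 5–10 for troughs.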
# [17] = Cmax in human at 100 mg, po BID administered on day 1 followed by 2-day wash out period after which dosing continued up to day 11 measured on day 4; assay type: ADME, organism-based; design: dose 100 mg, route oral; conditions: in vivo; outline: as §1
# [18] = Cmax in human at 100 mg, po BID administered on day 1 followed by 2-day wash out period after which dosing continued up to day 11 measured on day 11; assay type: ADME, organism-based; design: dose 100 mg, route oral; conditions: in vivo; outline: as §1
# [19] = Cmax in human at 150 mg, po BID administered on day 1 followed by 2-day wash out period after which dosing continued up to day 11 measured on day 4; assay type: ADME, organism-based; design: dose 150 mg, route oral; conditions: in vivo; outline: as §4
# [20] = Cmax in human at 150 mg, po TID administered on day 1 followed by 2-days wash out period after which dosing continued up to day 11 measured on day 4; assay type: ADME, organism-based; design: dose 150 mg, route oral; conditions: in vivo; outline: as §4
# [21] = Cmax in human at 150 mg, po TID administered on day 1 followed by 2-days wash out period after which dosing continued up to day 11 measured on day 11; assay type: ADME, organism-based; design: dose 150 mg, route oral; conditions: in vivo; outline: as §4
# [22] = Cmin in human at 150 mg, po BID administered on day 1 followed by 2-day wash out period after which dosing continued up to day 11 measured on day 11 at 12 hrs; assay type: ADME, organism-based; conditions: in vivo, read-out: Cmin; outline: as §4
# [23] = Cmin in human at 150 mg, po TID administered on day 1 followed by 2-days wash out period after which dosing continued up to day 11 measured on day 11 at 8 hrs; assay type: ADME, organism-based; conditions: in vivo, read-out: Cmin; outline: as §4
# [24] = Tmax in human at 150 mg, po BID administered on day 1 followed by 2-day wash out period after which dosing continued up to day 11 measured on day 11; assay type: ADME, organism-based; conditions: in vivo; outline: as §2
# [25] = Tmax in human at 150 mg, po TID administered on day 1 followed by 2-days wash out period after which dosing continued up to day 11 measured on day 1; assay type: ADME, organism-based; conditions: in vivo; outline: as §2
structure (smiles),measurement,setting,value
O=C(O)c1n[nH]c2c1C[C@H]1C[C@@H]21,Activity,[1],inactive
same,Activity,Mus musculus,30%
same,AUC/dose,Rattus norvegicus,5.1 µM·kg·h/mg
same,clearance,[2],3.1 mL/min/kg
same,Cmax/dose,Canis familiaris,17.5 µM·kg/mg
same,Vd,[3],0.21 L/kg
same,MTD,Homo sapiens [4],200 mg
same,Activity,Homo sapiens [5],Dose-dependent effect
same,AUC at 12 h,[6],0.0977 µM·h
same,AUC at 6 h,[7],0.13 µM·h
same,Tmax,[8],1.25 h
same,Tmax,[9],1.25 h
same,Tmax,[10],0.75 h
same,half-life,[11],2.2 h
same,half-life,[12],11 h
same,Activity,Homo sapiens [13],Active
same,Activity,Homo sapiens [14],Active
same,Activity,Homo sapiens [15],4.6%
same,Cmax,[16],12.3 nM
same,Cmax,[17],33.1 nM
same,Cmax,[18],32.5 nM
same,Cmax,[19],31.7 nM
same,Cmax,[20],52.6 nM
same,Cmax,[21],44.9 nM
same,concentration at 12 h,[22],0.208 nM
same,concentration at 8 h,[23],0.708 nM
same,Tmax,[24],1 h
same,Tmax,[25],0.5 h
